In ChEMBL document CHEMBL1800004, “Discovery of 4-anilinofuro[2,3-b]quinoline derivatives as selective and orally active compounds against non-small-cell lung cancers” (J Med Chem, 2011):

What was measured:
Type in all cases: functional
[1] = system: SF-268; assay: Anticancer activity against human SF268 cells assessed as cell growth at 20 ug/mL after 48 hrs by SRB assay relative to control; settings: SF-268, 48 h, read-out: Activity
How it was run: (§1)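 Cells were inoculated and preincubated in microtiter plates. Compounds were dissolved in DMSO, diluted in culture medium, and tested at 20.0 and 4.0 μg/mL for 48 h. The end-point used sulforhodamine B protein staining, and growth was expressed as percent of untreated control cells.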

[2] = system: NCI-H460; assay: Anticancer activity against human NCI-H460 cells assessed as cell growth at 4 ug/mL after 48 hrs by SRB assay relative to control; settings: NCI-H460, 48 h, read-out: Activity; how it was run: as §1
[3] = system: NCI-H460; assay: Anticancer activity against human NCI-H460 cells assessed as cell growth at 20 ug/mL after 48 hrs by SRB assay relative to control; settings: NCI-H460, 48 h, read-out: Activity; how it was run: as §1
[4] = system: MCF7; assay: Anticancer activity against human MCF7 cells assessed as cell growth at 4 ug/mL after 48 hrs by SRB assay relative to control; settings: MCF7, 48 h, read-out: Activity; how it was run: as §1
[5] = system: MCF7; assay: Anticancer activity against human MCF7 cells assessed as cell growth at 20 ug/mL after 48 hrs by SRB assay relative to control; settings: MCF7, 48 h, read-out: Activity; how it was run: as §1
[6] = system: SF-268; assay: Anticancer activity against human SF268 cells assessed as cell growth at 4 ug/mL after 48 hrs by SRB assay relative to control; settings: SF-268, 48 h, read-out: Activity; how it was run: as §1

SMILES	growth at 20 µg/mL [1] [%]	growth at 4 µg/mL [2] [%]	growth at 20 µg/mL [3] [%]	growth at 4 µg/mL [4] [%]	growth at 20 µg/mL [5] [%]	growth at 4 µg/mL [6] [%]
COc1ccc2c(Nc3ccc(/C(C)=N/OCCN(C)C)cc3)c3ccoc3nc2c1	1	75	-1	67	-1	91
COc1ccc2c(Nc3ccc(/C(C)=N/OCCN4CCCC4)cc3)c3ccoc3nc2c1	6	69	5	63	3	104
COc1ccc2c(Nc3ccc(/C(C)=N/OCCCCN4CCOCC4)cc3)c3ccoc3nc2c1	44	89	21	83	75	110
COc1ccc2c(Nc3ccc(C(N)=O)cc3)c3c(Cl)coc3nc2c1	–	96	77	90	66	–
COc1ccc2c(Nc3ccc(/C(C)=N/OCCCN(C)C)cc3)c3c(Cl)coc3nc2c1	1	66	4	66	1	103
COc1ccc2c(Nc3ccc(/C(C)=N/OCCN4CCOCC4)cc3)c3c(Cl)coc3nc2c1	108	97	68	85	37	104
C/C(=N\OCCN1CCCCC1)c1ccc(Nc2c3ccccc3nc3occc23)cc1	-3	99	-1	114	3	96
C/C(=N\OCCN1CCCC1)c1ccc(Nc2c3ccccc3nc3occ(Cl)c23)cc1	-3	69	-1	86	-2	86
COc1ccc2c(Nc3ccc(C(=O)NCCCN(C)C)cc3)c3c(Cl)coc3nc2c1	71	92	36	91	72	94
C/C(=N\OCCN(C)C)c1ccc(Nc2c3ccccc3nc3occ(Cl)c23)cc1	2	68	-1	70	-3	71
C/C(=N\OCCN1CCCC1)c1ccc(Nc2c3ccccc3nc3occc23)cc1	-3	54	1	64	6	66
COc1ccc2c(Nc3ccc(/C(C)=N/OCCCCN4CCOCC4)cc3)c3c(Cl)coc3nc2c1	99	87	20	96	5	110
C/C(=N\OCCN(C)C)c1ccc(Nc2c3ccccc3nc3occc23)cc1	-5	94	0	59	0	81
COc1ccc2c(Nc3ccc(S(N)(=O)=O)cc3)c3c(Cl)coc3nc2c1	–	97	17	90	33	–
C/C(=N\OCCCN(C)C)c1ccc(Nc2c3ccccc3nc3occc23)cc1	0	52	7	84	22	62
COc1ccc2c(Nc3ccc(/C(C)=N/OCCN4CCCCC4)cc3)c3c(Cl)coc3nc2c1	48	67	3	56	-1	112
COc1ccc2c(Nc3ccc(/C(C)=N/OCCCN(C)C)cc3)c3ccoc3nc2c1	3	82	5	59	2	90
CNC(=O)c1ccc(Nc2c3ccc(OC)cc3nc3occ(Cl)c23)cc1	35	58	27	72	47	52
O=C(O)c1ccc(Nc2c3ccccc3nc3occ(Cl)c23)cc1	73	89	81	62	61	80
C/C(=N\OCCCN(C)C)c1ccc(Nc2c3ccccc3nc3occ(Cl)c23)cc1	1	52	1	61	1	66
COc1ccc2c(Nc3ccc(/C(C)=N/OCCN4CCCCC4)cc3)c3ccoc3nc2c1	44	84	9	77	2	106
COc1ccc2c(Nc3ccc(/C(C)=N/OCCCN)cc3)c3ccoc3nc2c1	56	105	16	100	18	103
COc1ccc2c(Nc3ccc(/C(C)=N/OCCCN)cc3)c3c(Cl)coc3nc2c1	48	91	8	101	3	109
NC(=O)c1ccc(Nc2c3ccccc3nc3occ(Cl)c23)cc1	97	97	97	93	92	97
COc1ccc2c(Nc3ccc(/C(C)=N/OCCN(C)C)cc3)c3c(Cl)coc3nc2c1	-1	74	-1	51	-2	102
C/C(=N\OCCN1CCOCC1)c1ccc(Nc2c3ccccc3nc3occ(Cl)c23)cc1	32	107	16	112	54	121
COc1ccc2c(Nc3ccc(/C(C)=N/OCCN4CCOCC4)cc3)c3ccoc3nc2c1	92	96	44	76	25	110
C/C(=N\OCCN1CCCCC1)c1ccc(Nc2c3ccccc3nc3occ(Cl)c23)cc1	31	101	3	121	26	120
C/C(=N\OCCCCN1CCOCC1)c1ccc(Nc2c3ccccc3nc3occc23)cc1	2	118	-1	76	-2	125
